Source: PubChem
Only some compounds are listed: those with a hit (about 2.3% of all), similar ones and a draw of the others.
DNMT1 block = human DNMT1 methyltransferase inhibitors, primary screen, biochemical, molecular beacon, fluorescence, HinP1I cleavage, uHTS. inhibition (reported as % activation of signal), % at 10 µM. actives 0.83% (n = 360,000); in the data active means inhibition above about 50%
NadD block = inhibitors of S. aureus NadD, primary screen, biochemical, colorimetric, uHTS | purified NadD enzyme, colorimetric absorbance read-out | inhibition, % at 20 µM | actives 0.78% (n = 360,000) | AID 602399, 2012; in the data active means inhibition above about 26%
STEP inh = STEP phosphatase inhibitors, primary screen, biochemical, fluorescence intensity, uHTS; AID 588621, 2011; Tyrosine-protein phosphatase non-receptor type 5 (Homo sapiens), P54829; inhibition, % at 20 µM; actives 0.25% (n = 360,000); recombinant STEP, OMFP fluorogenic substrate;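 active means inhibition at 20 µM, scaled per plate between control wells, above about 37%, limit read from the data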
Target sequence (P54829 whole entry, looked up): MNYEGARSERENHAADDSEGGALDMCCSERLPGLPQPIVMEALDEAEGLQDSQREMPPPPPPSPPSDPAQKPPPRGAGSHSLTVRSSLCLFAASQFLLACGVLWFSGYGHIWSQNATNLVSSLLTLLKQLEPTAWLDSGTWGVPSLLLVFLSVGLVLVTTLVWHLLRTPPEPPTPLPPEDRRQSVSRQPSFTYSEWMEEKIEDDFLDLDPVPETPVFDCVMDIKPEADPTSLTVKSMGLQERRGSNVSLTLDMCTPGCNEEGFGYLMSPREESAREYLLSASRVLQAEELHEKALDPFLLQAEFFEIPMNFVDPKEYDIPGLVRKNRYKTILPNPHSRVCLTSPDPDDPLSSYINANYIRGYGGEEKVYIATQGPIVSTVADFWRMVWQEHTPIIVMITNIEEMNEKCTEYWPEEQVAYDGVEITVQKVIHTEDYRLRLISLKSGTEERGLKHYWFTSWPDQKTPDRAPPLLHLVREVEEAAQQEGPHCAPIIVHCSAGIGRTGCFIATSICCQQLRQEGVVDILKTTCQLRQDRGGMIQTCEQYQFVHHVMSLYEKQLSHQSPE
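material = STEP tyrosine phosphatase | reagent = fluorogenic phosphatase substrate OMFP at 25 µM final | doses = single compound dose of 20 µM, 1% DMSO final | schedule = 20 min reaction, room temperature, in the dark | measured by = fluorescence, 480/540 nm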
Scp-1 inhibitor = Scp-1 phosphatase inhibitors, primary screen, biochemical, colorimetric, uHTS. Carboxy-terminal domain RNA polymerase II polypeptide A small phosphatase 1 (Homo …. Recombinant Scp1, phosphopeptide, malachite green phosphate absorbance. inhibition, % at 20 µM. actives 0.88% (n = 340,000);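 active means inhibition above about 50% at 20 µM, limit read from the data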
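Incubation: 45 min enzyme reaction at room temperature / System: truncated SCP-1 phosphatase (76-261aa) / Reagent: Phospho 17-mer peptide substrate / Buffer or medium: Acidic Tris acetate buffer with magnesium and detergent / Signal: absorbance at 630 nm / Doses: one concentration, 20 µM, with 1.0% DMSO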
SUMO1 PPI mod = modulators of SUMO1 protein-protein interactions, primary screen, biochemical, uHTS | Small ubiquitin-related modifier 1 (Homo sapiens), P63165 | SUMO1 binding to a labelled peptide, TR-FRET, 1 h | inhibition, % at 20 µM | actives 0.33% (n = 360,000) | AID 602429, 2012; in the data active means inhibition above about 37%
LMPTP block = LMPTP phosphatase inhibitors, primary screen, biochemical, fluorescence intensity, uHTS. recombinant LMPTP-A, OMFP fluorogenic substrate. inhibition, % at 20 µM. actives 0.22% (n = 360,000). AID 651560, 2012;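 active means compounds that cut the enzyme signal by at least half of the control window in the single-dose screen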
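Assay system: LMPTP-A, protein tyrosine phosphatase of low molecular weight / Medium: pH 6.0 Bis-Tris buffer with DTT and Triton X-100 / Schedule: 50 min enzyme reaction at room temperature, protected from light / Measured by: endpoint fluorescence intensity from OMFP dephosphorylation / Read-out basis: % inhibition relative to no-enzyme and uninhibited control wells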
Hits are given with their value; i = inactive; nt = no result shown; + = active, no number.

SMILES	DNMT1 block	NadD block	STEP inh	Scp-1 inhibitor	SUMO1 PPI mod	LMPTP block
CCOC(=O)C1=C(Nc2ccccc2)CC(C)(O)C(C(=O)OCC)C1c1ccc(Cl)cc1 (centres undefined)	i	i	i	i	i	i
COc1ccc(C2=Nc3ccccc3N(C(=O)c3ccc4c(c3)OCO4)C2C(=O)Nc2c(C)cccc2C)cc1 (centres undefined)	nt	nt	nt	nt	i	i
O=c1cc(-c2ccc(O)c(O)c2)oc2cc(O[C@@H]3O[C@H](CO)[C@@H](O)[C@H](O)[C@H]3O)cc(O)c12	52	i	i	i	i	i
Cc1cc(C(=O)N/N=C2\CC(=O)c3ccccc32)c(C)n1-c1ccc(F)cc1	i	31	i	i	i	i
O=C(NC(c1ccc(Cl)cc1)c1cc(Cl)c2cccnc2c1O)c1cccnc1 (centres undefined)	i	47	i	i	i	i
Cc1cc(S(=O)(=O)NCC(c2ccc(F)cc2)N2CCN(C)CC2)ccc1F (centres undefined)	i	i	i	i	i	i
O=C(CCc1ccncc1)NC1CCCc2c1cnn2-c1cc(F)cc(F)c1 (centres undefined)	i	i	i	i	i	i
CCOC(=O)c1ccc(NC(=O)C2CC(O)CN2S(=O)(=O)c2ccc(C)cc2)cc1 (centres undefined)	i	i	i	i	42	i
CC1=C(C(=O)N(C(C)C)C(C)C)CC(CC(=O)NCc2cccc3ccccc23)C(=O)N1Cc1ccc(C(C)(C)C)cc1 (centres undefined)	i	i	i	nt	i	i
C=CCN1C(=O)CSc2ccc(C(=O)NCc3cccs3)cc21	i	i	i	i	i	i
Nc1ccc2c(c1)C(=O)c1ccccc1-2	i	i	i	i	i	i
O=C(COC(=O)c1cc(=O)[nH]c2ccccc12)NC1CCCCCCC1	i	i	i	i	i	i
Cc1ccc(NC(=O)CCSCCC(=O)Nc2ccc(C)c(C)c2)cc1C	i	i	i	i	i	i
CCCCN(C)C1=CC2=CC(=C(C#N)C#N)CCC2CC1 (centres undefined)	+	i	i	i	i	i
C=CCn1c(SCc2nc3sc(C(=O)O)c(C)c3c(=O)[nH]2)nnc1-c1ccccc1	i	i	i	i	i	i
NC(=O)c1nsc(C(=O)N(CC(=O)NCc2ccco2)c2ccccc2F)c1N	i	i	i	i	50	i
CN(Cc1ccccc1)C1=CC(=[N+]2CCCC2)CC(C)(C)C1	i	i	i	103	i	i
CC(=O)Oc1cc2cccc(OC(C)=O)c(=O)c2c(OC(C)=O)c1OC(C)=O	59	i	i	58	i	i
O=C1Nc2ccccc2C1=O	i	i	i	i	i	i
Cc1cc(=O)n2ncnc2n1COCCO	i	i	i	i	i	i
O=C(N/N=C/c1ccc([N+](=O)[O-])s1)c1cccc(Br)c1	i	i	55	97	i	75
Nc1cc(C(=O)O)c(N)c2c1C(=O)c1ccccc1C2=O	i	i	i	82	i	i
COC(=O)c1ccc2c(c1)c(-c1ccccc1)c(-c1ccccc1)n2C	i	i	i	i	i	i
CCOc1cc(C2Nc3cccc4cccc(c34)N2)ccc1O	i	30	i	i	i	i
CC(=O)c1ccc(N2CCN(C(=O)[C@H](C)NC(=O)c3ccccc3Cl)CC2)cc1	i	i	i	i	i	i
COC(=O)c1cccc(Nc2nc(-c3ccncc3)nc3ccccc23)c1	i	i	i	i	61	i
O=c1[nH]c2ccccc2c2cn(-c3ccccc3)nc12	i	i	i	i	i	i
